According to ChEMBL document CHEMBL1131183, “New 1alpha,25-dihydroxy-19-norvitamin D3 compounds of high biological activity: synthesis and biological evaluation of 2-hydroxymethyl, 2-methyl, and 2-methylene analogues” (1998):
Several values for one entry are separate records, joined by “and”; a condition that tells them apart may be missing. Equal values may be shown once.

Tests used:
HL-60 = test: Induced differentiation of human promyelocyte HL-60 cells into monocytes; format: functional; conditions: read-out: ED50 (the source's name)
Rattus norvegicus [1] = species: Rattus norvegicus; test: Support of intestinal calcium transport measured in vitamin D-deficient rats on a low-calcium diet(130); format: functional
Summary of the method: (§1)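 Vitamin D-deficient weanling male rats, 0.47% Ca diet 1 week then 0.02% Ca diet 3 weeks, given 130 or 260 pmol ip daily for 7 days in 0.1 mL propylene glycol/ethanol 95:5; vehicle controls. Killed 24 h after last dose; everted sac of proximal 10 cm intestine, Ca by atomic absorption, expressed as serosal/mucosal ratio. ≥6 rats/group, mean ± SEM, t-test.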

Rattus norvegicus [2] = species: Rattus norvegicus; test: Support of intestinal calcium transport measured in vitamin D-deficient rats on a low-calcium diet(260); format: functional; summary of the method: as §1
Rattus norvegicus [3] = species: Rattus norvegicus; test: Bone calcium mobilization measured in vitamin D-deficient rats on a low-calcium diet(260); format: functional, organism-based
Summary of the method: (§2)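 Weanling male rats kept on 0.47% Ca diet 1 week, then 0.02% Ca diet 3 weeks; dosed ip daily for 7 days (130 or 260 pmol) in 0.1 mL propylene glycol/ethanol 95:5 during last week; vehicle controls. Serum Ca measured 24 h after last dose by atomic absorption with 0.1% LaCl3; rise in serum Ca taken as bone mobilization. ≥6 rats/group, mean ± SEM, Student's t-test.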

[4] = target: T1, Vitamin D3 receptor (Sus scrofa) (UniProt A3RGC1); test: Inhibition of 1-alpha,25-(OH)2D3 binding to porcine intestinal vitamin D receptor
T1 sequence (whole entry): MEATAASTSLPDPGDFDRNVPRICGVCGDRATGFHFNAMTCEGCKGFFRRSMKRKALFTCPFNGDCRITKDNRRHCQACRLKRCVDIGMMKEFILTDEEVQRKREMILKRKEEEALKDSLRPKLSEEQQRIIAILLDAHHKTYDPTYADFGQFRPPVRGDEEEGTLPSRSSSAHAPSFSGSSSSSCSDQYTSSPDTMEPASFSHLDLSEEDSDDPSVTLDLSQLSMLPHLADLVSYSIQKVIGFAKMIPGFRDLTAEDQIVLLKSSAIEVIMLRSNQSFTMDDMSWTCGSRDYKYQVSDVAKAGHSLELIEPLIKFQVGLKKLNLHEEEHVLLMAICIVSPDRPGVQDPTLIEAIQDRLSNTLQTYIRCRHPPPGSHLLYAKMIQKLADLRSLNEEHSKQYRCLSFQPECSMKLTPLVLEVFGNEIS
Summary of the method: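 Porcine intestinal nuclear extract, 0.1 mg protein (200 fmol binding activity) per tube, incubated with 10 000 cpm 1α,25-(OH)2[26,27-3H]D3 plus graded unlabelled standard or analogue in ethanol, 4 h room temperature with shaking. Bound label captured on hydroxyapatite, washed with TE/5% Triton, counted by scintillation. ED50 = concentration displacing 50% of label, from dose-response curves; triplicate on two occasions.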

Rattus norvegicus [5] = species: Rattus norvegicus; test: Bone calcium mobilization measured in vitamin D-deficient rats on a low-calcium diet(130); format: functional, organism-based; summary of the method: as §2
[6] = target: T1, Vitamin D3 receptor (Sus scrofa)

EC50 (HL-60) [pM]	EC50 (HL-60; Homo sapiens, HL-60) [pM]	ED50 [4] [pM]	ED50 [6]	SMILES	Ca2+ transport S/M (Rattus norvegicus [1])	Ca2+ transport S/M (Rattus norvegicus [2])	Serum Ca2+ (Rattus norvegicus [3])	Serum Ca2+ (Rattus norvegicus [5])
70				CC1[C@H](O)CC(=C/C=C2\CCC[C@]3(C)[C@@H]([C@@H](C)CCCC(C)(C)O)CC[C@@H]23)C[C@H]1O (stereo partly specified) [listing 1 of 3 here]	12.9	8.4		
	20000			C[C@H](CCCC(C)(C)O)[C@H]1CC[C@H]2/C(=C/C=C3C[C@@H](O)C(CO)[C@H](O)C3)CCC[C@]12C (stereo partly specified)				
4500				C[C@@H](CCCC(C)(C)O)[C@H]1CC[C@H]2/C(=C/C=C3C[C@@H](O)C(CO)[C@H](O)C3)CCC[C@]12C (stereo partly specified) [listing 1 of 3 here]	3.5	3.5		
		90		C=C1/C(=C\C=C2/CCC[C@]3(C)[C@@H]([C@H](C)CCCC(C)(C)O)CC[C@@H]23)C[C@@H](O)C[C@@H]1O [CALCITRIOL]		6.2 and 5.6 and 4.6 and 6.6	6.6 [middle of 4 runs]	
				C[C@@H](CCCC(C)(C)O)[C@H]1CC[C@H]2/C(=C/C=C3C[C@@H](O)C(CO)[C@H](O)C3)CCC[C@]12C (stereo partly specified) [listing 2 of 3 here]			3.5 and 3.9	3.6 and 4
				CC1[C@H](O)CC(=C/C=C2\CCC[C@]3(C)[C@@H]([C@H](C)CCCC(C)(C)O)CC[C@@H]23)C[C@H]1O (stereo partly specified) [listing 1 of 3 here]			3.8 and 5.8	4.1 and 4.8
80				CC1[C@H](O)CC(=C/C=C2\CCC[C@]3(C)[C@@H]([C@H](C)CCCC(C)(C)O)CC[C@@H]23)C[C@H]1O (stereo partly specified) [listing 2 of 3 here]	4.3	5.3		
8000				CC1[C@H](O)CC(=C/C=C2\CCC[C@]3(C)[C@@H]([C@H](C)CCCC(C)(C)O)CC[C@@H]23)C[C@H]1O (stereo partly specified) [listing 3 of 3 here]	4.4	3		
	4200		120 pM	C=C1[C@H](O)CC(=C/C=C2\CCC[C@]3(C)[C@@H]([C@H](C)CCCC(C)(C)O)CC[C@@H]23)C[C@H]1O	5.3	4.9	9.6	9.9
			400 pM and 500 pM	CC1[C@H](O)CC(=C/C=C2\CCC[C@]3(C)[C@@H]([C@@H](C)CCCC(C)(C)O)CC[C@@H]23)C[C@H]1O (stereo partly specified) [listing 2 of 3 here]			10.3 and 4.4	8.3 and 4.4
2000				C[C@@H](CCCC(C)(C)O)[C@H]1CC[C@H]2/C(=C/C=C3C[C@@H](O)C(CO)[C@H](O)C3)CCC[C@]12C (stereo partly specified) [listing 3 of 3 here]	5	5.8		
700				CC1[C@H](O)CC(=C/C=C2\CCC[C@]3(C)[C@@H]([C@@H](C)CCCC(C)(C)O)CC[C@@H]23)C[C@H]1O (stereo partly specified) [listing 3 of 3 here]	2.9	3.8		
	150		100 pM	C=C1[C@H](O)CC(=C/C=C2\CCC[C@]3(C)[C@@H]([C@@H](C)CCCC(C)(C)O)CC[C@@H]23)C[C@H]1O [DP001]	5.8	4.6	14.4	13.8
